# Bioassay records from PubChem BioAssay.
# This is a sample that favours compounds with a hit; in the whole collection about 2.8% have one here.
# NPY Y1 blocker: blocks the human neuropeptide Y Y1 receptor | inhibition, % at 3.6 µM | P25929 | 200,000 tested, 1% active | HEK293-CNG Y1 cells, membrane potential fluorescence; NPY at EC95, then isoproterenol | AID 1040;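 active = inhibition above the campaign mean inhibition of all tested compounds plus 3 SD, cut at about 20% in these data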;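 also: 0% = DMSO wells given NPY plus isoproterenol and 100% = isoproterenol alone without NPY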
# Target sequence (P25929 whole entry, looked up): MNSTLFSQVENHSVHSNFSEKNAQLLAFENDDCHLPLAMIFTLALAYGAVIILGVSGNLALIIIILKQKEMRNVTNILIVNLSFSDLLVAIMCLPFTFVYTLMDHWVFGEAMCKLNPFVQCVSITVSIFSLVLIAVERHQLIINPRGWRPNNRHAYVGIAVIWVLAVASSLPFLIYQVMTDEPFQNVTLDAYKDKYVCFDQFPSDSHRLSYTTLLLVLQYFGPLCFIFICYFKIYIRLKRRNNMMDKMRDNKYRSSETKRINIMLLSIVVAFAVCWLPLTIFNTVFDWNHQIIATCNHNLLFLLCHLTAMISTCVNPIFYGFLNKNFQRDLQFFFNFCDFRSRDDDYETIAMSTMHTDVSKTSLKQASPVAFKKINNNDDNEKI
#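 Material: HEK293 Y1/CNG channel cell line | Also added: NPY (25 nM), isoproterenol (1 µM), Ro 20-1724 (25 µM) | Compound: One concentration, 3.6 µM, in 0.4% DMSO | Schedule: 3 h dye uptake, 1 h room-temperature compound, 45 min post-isoproterenol | Signal: Membrane-potential fluorescent dye readout | Read-out: % inhibition of NPY effect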
# EP2 antag: blocks the human prostaglandin E2 receptor EP2 | 260,000 tested, 0.52% active | C6 glioma cells expressing human EP2, cAMP TR-FRET; cells stimulated with saturating PGE2 | P43116 | inhibition, % at 25 µM;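 active = percent inhibition above 40 after rounding to a whole number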;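 also: rat C6 glioma host cells with rolipram phosphodiesterase inhibitor present; the protocol text gives 20 µM as final concentration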
# Target sequence (P43116 whole entry, looked up): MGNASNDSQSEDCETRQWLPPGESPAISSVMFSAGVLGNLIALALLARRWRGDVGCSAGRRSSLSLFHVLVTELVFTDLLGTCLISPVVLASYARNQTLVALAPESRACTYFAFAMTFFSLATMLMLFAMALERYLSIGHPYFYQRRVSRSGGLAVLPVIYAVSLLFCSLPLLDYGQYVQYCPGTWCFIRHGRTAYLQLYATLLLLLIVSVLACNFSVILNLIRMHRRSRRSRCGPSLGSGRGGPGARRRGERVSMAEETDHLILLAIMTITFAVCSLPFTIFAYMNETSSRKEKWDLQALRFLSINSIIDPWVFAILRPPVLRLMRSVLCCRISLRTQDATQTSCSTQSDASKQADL
# EP2 modulator: modulators of human EP2 prostaglandin E2 receptor; P43116; EP2-expressing cells, cAMP HTRF FRET, PGE2 co-stimulation; induction, % at 25 µM; 260,000 tested, 0.83% active; AID 940;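 active = compounds whose cAMP rise, as percent of the full-agonist control response, exceeds 60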;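 also: rat C6 glioma line stably carrying human EP2 under a CMV promoter; the protocol text gives 20 µM as final concentration; 100% = response of wells given 1 µM PGE2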
# NPY Y2 blocker: antagonists of human neuropeptide Y receptor Y2; P49146; NPY-Y2 expressing cells, antagonist mode; inhibition, % at 2.7 µM; 140,000 tested, 0.99% active; AID 793; in the data active = inhibition above about 17%;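 also: 0% = vehicle with agonist challenge and 100% = reference antagonist with challenge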
# NPY-Y1 PAM-ag: potentiators or agonists of human neuropeptide Y receptor Y1; NPY-Y1 expressing cells, potentiator/agonist activation; activation, % at 3.6 µM; 220,000 tested, 0.37% active; AID 1304; in the data active = activation above about 33%, passing the limit was not always enough;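 also: cells stimulated with NPY at EC10 then isoproterenol at EC100; 0% = low agonist plus stimulus and 100% = saturating agonist plus stimulus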
# NPY2 pot ag: potentiators or agonists of human neuropeptide Y receptor Y2. P49146. cells expressing NPY-Y2, potentiator/agonist read-out. activation, % at 3.6 µM. 220,000 tested, 0.45% active. AID 1359; in the data active = activation above about 27%;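 also: cells stimulated with NPY near EC25 plus isoproterenol at EC100; 0% = vehicle plus submaximal agonist and 100% = vehicle plus saturating agonist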
# NPY-Y2 confirm: human NPY-Y2 potentiation or agonism, confirmation | shares compounds with NPY2 pot ag | cell-based NPY-Y2 potentiator/agonist assay | 450 tested, 20% active | activation, % at 3.6 µM; in the data active = activation above about 33%
# NPY-Y1 potentiator: potentiates or activates NPY-Y1, counter-screen for NPY-Y2 hits. shares compounds with NPY2 pot ag. Y1 HEK293-CNG cells, membrane potential fluorescence. activation, % at 3.6 µM. 450 tested, 20% active; in the data active = activation above about 45%;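 also: cells stimulated with submaximal NPY then isoproterenol with phosphodiesterase inhibitor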
# NPY-Y1 agonist 2: activates human NPY-Y1, counter-screen for NPY-Y2 potentiators | AID 1702 | 450 tested, 37% active | shares compounds with NPY2 pot ag | HEK293 Y1-CNGC, membrane potential fluorescence, agonism | activation, % at 3.6 µM;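 active = activation above the mean of DMSO-only control wells plus 3 SD, cut at about 18% in these data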;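 also: cells stimulated with 1 µM isoproterenol plus the PDE inhibitor Ro 20-1724; 0% = isoproterenol with DMSO and no NPY and 100% = 40 nM NPY; Y1 agonists lower the membrane potential dye signal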
# CNGC inh: cyclic nucleotide gated channel inhibition as counter-screen; shares compounds with NPY2 pot ag; HEK293-CNG parental, isoproterenol cAMP, membrane potential fluorescence; inhibition, % at 3.6 µM; 450 tested, 32% active;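 active = inhibition above the control-well mean plus 3 SD of those wells, cut at about 22% in these data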;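 also: 0% = DMSO with isoproterenol and 100% = DMSO without isoproterenol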
# NPY-Y2 ag 2: activates human NPY-Y2 receptor in potentiator counter-screen; shares compounds with NPY2 pot ag; HEK293 Y2/CNGC cells, membrane potential fluorescence, agonist mode; activation, % at 3.6 µM; 450 tested, 56% active;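 active = activation above the mean of solvent-only control wells plus 3 SD, cut at about 10% in these data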;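 also: cells stimulated by isoproterenol with no NPY added so direct agonism is tested; 0% = DMSO with isoproterenol alone and 100% = NPY at EC100 plus isoproterenol; agonism lowers probe fluorescence through less cAMP and CNG channel opening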
# * hit, by the source's call; . = no result given.
SMILES,NPY Y1 blocker,EP2 antag,EP2 modulator,NPY Y2 blocker,NPY-Y1 PAM-ag,NPY2 pot ag,NPY-Y2 confirm,NPY-Y1 potentiator,NPY-Y1 agonist 2,CNGC inh,NPY-Y2 ag 2
C=CCc1ccccc1OCC(O)CN1CCN(c2ccc(C)cc2)CC1 (configuration not stated),-4.9,6.5,-16.0,7.1,45.2,43.6*,28.5,31.1,54.5*,-0.4,46.6*
Clc1ccc(CN(Cc2ccccc2)C(c2cccs2)c2nnnn2C2CCCC2)cc1 (configuration not stated),19.9,12.1,4.4,7.5,-9.2,-10.3,.,.,.,.,.
NCc1nc2cc3ccccc3cc2[nH]1,.,15.5,-28.6,.,.,.,.,.,.,.,.
Nc1c(-c2cccc(Cl)c2)cnn1-c1cccc(C(F)(F)F)c1,2.1,7.2,-50.1,0.7,35.9,41.7*,61.0*,67.9*,61.2*,47.1*,74.5*
O=C(Nc1ccc(Br)cc1)c1ccc(F)c(S(=O)(=O)NCc2cccs2)c1,-3.4,6.7,-1.7,-0.1,-10.9,36.1*,-0.4,-26.9,-24.0,-9.8,-1.5
O=C(Nc1cccc(S(=O)(=O)Nc2ccc(Cl)cc2)c1)c1ccc(Cl)nc1,6.3,4.8,-17.8,-2.2,1.0,46.2*,11.2,-16.4,-20.8,1.0,3.4
CC1Cc2cc(-c3csc(NC(=O)Cc4cccs4)n3)ccc2N1S(C)(=O)=O (configuration not stated),15.0,.,-40.4,12.9,13.8,43.8*,0.4,-15.8,-28.6,-17.9,-1.4
Clc1ccc(-c2csc3ncnc(NCCN4CCOCC4)c23)cc1,-6.3,13.8,22.7,4.9,1.3,-5.3,.,.,.,.,.
CCN(CC)CCCOC(=O)C(c1ccccc1)c1ccccc1,10.7,12.5,-29.8,.,-13.7,-16.8,.,.,.,.,.
COC(=O)c1ccccc1NC(=O)c1ccc(COc2cc(C)cc(C)c2)o1,6.5,8.0,18.4,8.7,-9.0,-9.7,.,.,.,.,.
Cc1ccc(NS(=O)(=O)c2ccc(NC(=O)c3cccs3)cc2)c(C)c1,-6.6,3.2,-21.1,-3.1,-5.8,-6.4,.,.,.,.,.
COc1ccc(COC(=O)c2ccc3c(=O)n4c(nc3c2)CCC4)cc1F,.,8.9,-15.7,.,-21.6,58.9*,-4.3,-5.3,-10.3,-3.0,10.3*
N#C/C(=N\Nc1cccc(C(F)(F)F)c1)C(=O)c1ccsc1,.,8.9,-21.6,.,-22.7,50.5*,-13.1,-54.5,-27.8,-12.1,2.2
O=C1c2ccccc2-c2onc3ccc(NCCCn4ccnc4)c1c23,9.2,23.5,-96.0,33.6*,38.3,38.4*,-3.3,-6.3,-10.8,-9.6,2.8
C=CCc1ccccc1OCC(O)CN1CCN(C(=O)OCC)CC1 (configuration not stated),3.3,16.7,-4.9,8.0,31.4,35.2*,10.7,13.4,19.6*,1.1,6.0
NC(=NCCc1c[nH]c2ccccc12)NC(=O)c1ccc(Cl)cc1,-1.3,27.9,-38.8,.,27.1,27.7*,26.2,30.5,39.4*,37.3*,42.4*
C[N+](C)(C)CCN1C(=O)CSC1=O,.,4.2,4.6,.,26.9,82.5*,-3.2,-1.4,-1.6,0.8,1.9
CCN(CC)C(=O)N1CCN(Cc2cccc(OC)c2)C[C@@H]1C,.,.,-16.6,.,.,.,.,.,.,.,.
COC(=O)c1ccc(NC(=O)CSc2nnc(C(C)NC(=O)c3ccccc3Cl)n2C)cc1 (configuration not stated),-1.2,11.2,13.5,-4.4,32.9,37.0*,10.1,16.2,17.0,10.2,28.4*
CCOc1cc(C(=O)Nc2sc3c(c2C(N)=O)CCC(C)C3)cc(OCC)c1OCC (configuration not stated),.,5.8,-1.6,.,.,.,.,.,.,.,.
C=CCN1CCN(C(c2ccc(Cl)cc2)c2nnnn2CCOC)CC1 (configuration not stated),.,23.5,6.3,.,.,.,.,.,.,.,.
Cn1c(=O)c2c(SC3CCCC3)nc(CC(C)(C)C)nc2n(C)c1=O,0.6,.,.,3.0,5.4,-19.8,.,.,.,.,.
COc1cc2cc(C)c(SCC(=O)OC(C)C)nc2cc1OC,.,5.3,41.4,.,.,.,.,.,.,.,.
CC(Oc1cc(Cl)ccc1Cl)C(=O)N/N=C\c1ccnn1C (configuration not stated),-2.9,5.5,-16.2,2.4,-0.6,27.4*,-2.9,-4.6,-2.1,-4.1,6.2
O=C(CS(=O)(=O)c1ccccc1)N1CCc2ccccc21,0.6,6.2,14.1,.,27.6,34.2*,-4.9,-3.5,-4.2,1.1,3.5
SMILES,NPY Y1 blocker,EP2 antag,EP2 modulator,NPY Y2 blocker,NPY-Y1 PAM-ag,NPY2 pot ag,NPY-Y2 confirm,NPY-Y1 potentiator,NPY-Y1 agonist 2,CNGC inh,NPY-Y2 ag 2
CCCOc1ccc(C(=O)Nc2ccc(S(=O)(=O)Nc3nccs3)cc2)cc1,.,5.0,-30.9,.,.,.,.,.,.,.,.
COC(=O)/C(=C\Nc1cccc(Cl)c1C)c1ncc(C(F)(F)F)cc1Cl,7.3,9.3,14.0,4.1,3.0,57.5*,-11.0,-16.1,-21.7,-19.8,-14.2
O=C(c1cc(COc2c(F)cccc2F)on1)N1CCC(c2ccncc2)CC1,-6.8,7.6,-33.9,.,-10.8,35.6*,1.1,-38.1,-14.3,-6.9,4.5
CCc1nn(CC(=O)NC2CC2)c(=O)c2cc3sc(C)cc3n12,.,.,16.4,.,.,.,.,.,.,.,.
Cc1ccc(-c2cc(N)c(=O)n(CC(=O)N3CCCCCCC3)n2)o1,.,10.3,-117.0,.,.,.,.,.,.,.,.
CC(=O)Nc1ccc(C2=N/C(=C/c3cccs3)C(=O)O2)cc1,.,16.7,-104.8,.,.,.,.,.,.,.,.
Cc1[nH]c2ccccc2c1CCNC(=O)c1ccc2c(c1[N+](=O)[O-])C(=O)c1ccccc1C2=O,-20.4,.,-75.0,-5.2,26.5,21.6,.,.,.,.,.
Cc1nn2c(NCCO)c3c(nc2c1-c1cccs1)CCCC3,.,.,-9.8,.,.,.,.,.,.,.,.
CCNC(=O)c1cc2c(=O)n3ccccc3nc2n(Cc2cccnc2)c1=N,.,15.2,-14.2,.,.,.,.,.,.,.,.
CS(=O)(=O)NCc1nnc(SCc2ccc(C(F)(F)F)cc2)o1,.,8.0,10.8,.,1.3,101.8*,2.0,1.7,-0.6,-3.4,7.7
